Results of several laboratories.
Protocols differ between the studies behind these lines.
Target: Mitogen-activated protein kinase kinase kinase 11 (MAP3K11, Homo sapiens, UniProt Q16584)

SMILES	read-out	technique	concentration	remaining binding
CC1CCCN1c1nccc(-c2cnn3ncccc23)n1 (centres unmarked)	binding	–	1 µM	100%
Cc1c(NC(=O)c2cc(C(N)=O)nc3cc(F)ccc23)c(C(F)(F)F)nn1Cc1ccc(C#N)cc1	cell-free assay	competition with immobilised ligand	1 µM	100%
O=C(NCCCN1CCOCC1)c1ccc(Nc2ncc(Cl)c(-c3ccc(Cl)s3)n2)cc1	binding	competition with immobilised ligand	1 µM	13%
CN(C)c1ncc(F)c(-c2cnn3ncccc23)n1	binding	–	1 µM	88%
COc1ncc2cc3ccccc3nc2c1C#N	cell-free assay	competition with immobilised ligand	5 µM	86%
Nc1ncc2c(n1)-c1c([nH]c3ccc(C#CC4CC4)cc13)CCCC2	binding	competition with immobilised ligand	1 µM	97%
COc1ccnn2ncc(-c3ccnc(N(C)C)n3)c12	binding	–	1 µM	100%
O=C(NCCCN1CCOCC1)c1ccc(Nc2nccc(-c3cc4ccccc4s3)n2)cc1	binding	competition with immobilised ligand	1 µM	39%
COc1cnc(Nc2cccc(S(N)(=O)=O)c2)nc1N1CCN(c2ccccc2)C(=O)C1	binding	competition with immobilised ligand	1 µM	100%
CCN1CCN(Cc2ccc(C(=O)Nc3ccc(C)c(Oc4ccc5c(c4)CC(=O)N5)c3)cc2C(F)(F)F)CC1	binding	competition with immobilised ligand	1 µM	100%
CCCOc1ccc([C@H]2[C@H](C(=O)O)[C@@H](c3ccc4c(c3)OCO4)CN2CC(=O)Nc2c(CC)cccc2CC)cc1	cell-free assay	competition with immobilised ligand	1 µM	100%
N[C@@H]1CCN(c2nccc(-c3cnn4ncccc34)n2)C1	binding	–	1 µM	99%
C[C@@]1(Cc2ccc(C#N)cc2)C(=O)N(c2cc(Cl)cc(Cl)c2)c2ncc(C(=O)NC3(c4nc(C5CCC5)no4)CC3)n21	cell-free assay	competition with immobilised ligand	1 µM	100%
Cc1cnc(Nc2ccc(C(=O)N3CCC(N4CCCC4)CC3)cc2)nc1-c1cc2ccccc2s1	binding	competition with immobilised ligand	1 µM	13%
COc1cccc(CNC(=O)c2nc3scc(COCc4ccc(C(=O)O)cc4)c3c(=O)[nH]2)c1	cell-free assay	competition with immobilised ligand	1 µM	100%
c1cnn2ncc(-c3ccnc(N4CCC45COC5)n3)c2c1	binding	–	1 µM	100%
O=c1nc(-c2ccccn2)sc2ccccc12	binding	competition with immobilised ligand	1 µM	100%
O=C(Nc1c[nH]nc1C(=O)NC1CCNCC1)c1cc(F)cc(F)c1	binding	competition with immobilised ligand	1 µM	99%
FC(F)(F)c1ccc2c(c1)nc(-c1cccnc1)n2C1CC1	cell-free assay	competition with immobilised ligand	1 µM	100%
Cc1cnn2ncc(-c3ccnc(N(C)C)n3)c2c1	binding	–	1 µM	100%
